Eight molecules from ChEMBL document CHEMBL3259662 (ACS Med Chem Lett, 2014) can be followed below.

The structures appear in SMILES notation. In brackets after ≈: the same amount, converted by molar mass. Activity calls are given as the source filed them. No cut-off for these calls is given here. Peptide text beside a SMILES is read from it. * marks the point of attachment. Boc = CC(C)(C)OC(=O)*

The nature of data set [1]: Selectivity index, ratio of cytotoxicity for human SK-MEL cells to IC50 for Cryptococcus neoformans ATCC 90113. It counts as toxicity, cell-based. Conditions: read-out: Selectivity Index.
Data set [2] can be described thus: Selectivity index, ratio of cytotoxicity for pig LLC-PK1 cells to IC50 for Cryptococcus neoformans ATCC 90113. It counts as toxicity, cell-based. As to conditions: read-out: Selectivity Index.
Data set [3] deals with Staphylococcus aureus. Put plainly: Antibacterial activity against Staphylococcus aureus ATCC 29213 by CLSI method. It counts as functional, organism-based.
A further data set concerns BT-549. Briefly: Cytotoxicity against human BT549 cells assessed as cell viability after 48 hrs by neutral red uptake assay. It counts as cell-based. As to conditions: bt-549, 48 h. Put shortly: (§1)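 Neutral red uptake assay in human cancer lines SK-MEL, KB, BT-549 and SK-OV-3 and in noncancerous mammalian kidney cells VERO and LLC-PK1. The highest tested concentration was 10 μg/mL.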

Data set [4] is described as follows: Selectivity index, ratio of cytotoxicity for human KB cells to IC50 for Cryptococcus neoformans ATCC 90113. Format: toxicity, cell-based. Conditions: read-out: Selectivity Index.
The nature of data set [5]: Selectivity index, ratio of cytotoxicity for African green monkey Vero cells to IC50 for Cryptococcus neoformans ATCC 90113. It counts as toxicity, cell-based. As to conditions: read-out: Selectivity Index.
The next data set has as its system Escherichia coli. Put plainly: Antibacterial activity against Escherichia coli ATCC 35218 after 16 to 20 hrs by CLSI method. Format: functional, organism-based.
In the next data set the test system is Nakaseomyces glabratus. Put plainly: Antifungal activity against Candida glabrata by CLSI method. Format: functional, organism-based.
A short description of data set [6]: Retention time of the compound by reverse phase HPLC analysis. Format: physicochemical. Put shortly: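 Reverse-phase HPLC on a C-18 column (25 cm × 4.6 mm, 5 μM) at 1 mL/min over 40 min. The gradient ran 85−5% with A = 0.1% TFA in H2O and B = 0.1% TFA in CH3CN. Detection was at 220 nm.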
Data set [7] in a line: Selectivity index, ratio of cytotoxicity for human SKOV3 cells to IC50 for Cryptococcus neoformans ATCC 90113. Format: toxicity, cell-based, SK-OV-3. Conditions: read-out: Selectivity Index.
In data set [8] the test system is Cryptococcus neoformans. Put plainly: Ratio of amphotericin B MFC to compound MFC for Cryptococcus neoformans ATCC 90113 after 70 to 74 hrs by CLSI method. Format: functional.
A further data set has as its system Pichia kudriavzevii. Put plainly: Antifungal activity against Candida krusei by CLSI method. It counts as functional, organism-based.
The next data set has as its system Aspergillus fumigatus. Briefly: Antifungal activity against Aspergillus fumigatus by CLSI method. It counts as functional, organism-based.
A further data set relates to Candida albicans. Put plainly: Antifungal activity against Candida albicans by CLSI method. Format: functional, organism-based.
In data set [9] the test system is Staphylococcus aureus. Briefly: Antibacterial activity against methicillin-resistant Staphylococcus aureus ATCC 33591 after 16 to 20 hrs by CLSI method. It counts as functional, organism-based.
Data set [10] concerns Cryptococcus neoformans. Briefly: Antifungal activity against Cryptococcus neoformans ATCC 90113 after 70 to 74 hrs by CLSI method. Format: functional, organism-based. As to conditions: for IC50 / MIC: Cryptococcus neoformans, ATCC 90113. The essentials:
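Growth inhibition of C. neoformans per the CLSI protocol. […] MIC is the lowest test concentration with no detectable growth. MFC is the lowest concentration killing 100% of the organism.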

For the next data set, the system named is KB. Put plainly: Cytotoxicity against human KB cells assessed as cell viability after 48 hrs by neutral red uptake assay. Format: cell-based. Put shortly:
as §1

A further data set relates to SK-MEL. Briefly: Cytotoxicity against human SK-MEL cells assessed as cell viability after 48 hrs by neutral red uptake assay. It counts as cell-based. The essentials:
as §1

Data set [11] is described as follows: Selectivity index, ratio of cytotoxicity for human BT549 cells to IC50 for Cryptococcus neoformans ATCC 90113. Format: toxicity, cell-based, BT-549. Conditions: read-out: Selectivity Index.
Another data set has as its system SK-OV-3. Briefly: Cytotoxicity against human SKOV3 cells assessed as cell viability after 48 hrs by neutral red uptake assay. Format: cell-based. Conditions: sk-ov-3, 48 h. Put shortly: as §1
The test system of a further data set is LLC-PK1. Briefly: Cytotoxicity against pig LLC-PK1 cells assessed as cell viability after 48 hrs by neutral red uptake assay. It counts as cell-based, Sus scrofa. Conditions: llc-pk1, 48 h. The essentials: as §1
The test system of another data set is Vero. Put plainly: Cytotoxicity against African green monkey Vero cells assessed as cell viability after 48 hrs by neutral red uptake assay. Format: cell-based. As to conditions: chlorocebus sabaeus. Put shortly:
as §1

Data set [12] concerns Cryptococcus neoformans. Briefly: Antifungal activity against Cryptococcus neoformans ATCC 90113 at 20 ug/ml after 70 to 74 hrs by CLSI method. Format: functional, organism-based. The essentials:
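C. neoformans screened per the CLSI protocol at the highest tested concentration of 20 μg/mL. Compounds showing no activity at this level were scored not active.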

Regarding `CC(C)(C)OC(=O)N[C@@H](CCCNC(=N)N)C(=O)N[C@@H](Cc1c[nH]c(-c2ccc(C(C)(C)C)cc2)n1)C(=O)N[C@@H](CCCNC(=N)N)C(=O)NCc1ccccc1`, the selectivity ratio in [1], in data set [2], in data set [4], in [5], in data set [7] and in [11] was more than 55.6 throughout. Further, the IC50 (in general, the concentration needed to halve the response being measured) was found to be 12.5 mg/L (≈ 15.9 µM) with Staphylococcus aureus [3]; 11.5 mg/L (≈ 14.6 µM) in the data set with Staphylococcus aureus [9] (Staphylococcus aureus, ATCC 33591, read-out: IC50); 0.18 mg/L (≈ 0.228 µM) in the data set with Cryptococcus neoformans [10]. Further, the MBC100 result in the data set on Staphylococcus aureus [3] and in the data set with Staphylococcus aureus [9] was “inactive” each time. The MIC (as a rule, the lowest concentration that inhibits growth of the organism) in the data set with Staphylococcus aureus [3] is 20 mg/L (≈ 25.3 µM); against Staphylococcus aureus [9] (Staphylococcus aureus, ATCC 33591) it was 20 mg/L (≈ 25.3 µM); in the data set on Cryptococcus neoformans [10], 0.63 mg/L (≈ 0.798 µM). Besides, the Activity with BT-549, in the data set on KB, in the data set with SK-MEL, with SK-OV-3, with LLC-PK1 and in the data set with Vero was more than 10 µg/mL each time. The outcome in the data set on Escherichia coli, in the data set on Nakaseomyces glabratus, in the data set with Pichia kudriavzevii, in the data set on Aspergillus fumigatus and with Candida albicans was inactive. In addition, the Retention_time in [6] is recorded as 24.41 min. In the data set with Cryptococcus neoformans [8], the Ratio is recorded as 2. In the data set on Cryptococcus neoformans [10], this molecule gave an MFC100 of 0.63 mg/L (≈ 0.798 µM).

With `COC(=O)[C@H](CCCNC(=N)N)NC(=O)[C@H](Cc1c[nH]cn1)NC(=O)[C@@H](N)CCCNC(=N)N` (H-Arg-His-Arg-OMe), the outcome in the data set with Cryptococcus neoformans [12], in the data set with Escherichia coli, in the data set with Nakaseomyces glabratus, with Pichia kudriavzevii, in the data set on Aspergillus fumigatus and in the data set on Candida albicans was inactive. In addition, the Activity in the data set on BT-549, with KB, with SK-MEL, in the data set on SK-OV-3, with LLC-PK1 and with Vero was more than 10 µg/mL throughout. It took 19 mg/L (≈ 39.5 µM) to reach half-maximal inhibition with Cryptococcus neoformans [10] (IC50).

Take `COC(=O)[C@H](CCCNC(=N)N)NC(=O)[C@H](Cc1c[nH]cn1)NC(=O)[C@H](CCCNC(=N)N)NC(=O)OC(C)(C)C` (Boc-Arg-His-Arg-OMe): the outcome in the data set on Cryptococcus neoformans [12], in the data set on Escherichia coli, with Nakaseomyces glabratus, in the data set on Pichia kudriavzevii, with Aspergillus fumigatus and in the data set on Candida albicans was inactive. Also, the Activity in the data set with BT-549, with KB, with SK-MEL, in the data set with SK-OV-3, in the data set on LLC-PK1 and in the data set with Vero was more than 10 µg/mL throughout. In data set [6], this molecule showed a Retention_time of 10.75 min.

Take `N=C(N)NCCC[C@H](NC(=O)[C@H](Cc1c[nH]c(-c2ccc(-c3ccccc3)cc2)n1)NC(=O)[C@@H](N)CCCNC(=N)N)C(=O)NCc1ccccc1`: the selectivity ratio in data set [1], in data set [2], in [4], in [5], in data set [7] and in data set [11] was more than 100 each time. Moreover, the results for the IC50 in the data set with Staphylococcus aureus [3], with Staphylococcus aureus [9] and in the data set on Cryptococcus neoformans [10] were 15.4 mg/L (≈ 21.7 µM), “Not Active” and 0.1 mg/L (≈ 0.141 µM), respectively. For the same molecule, the MBC100 entry in the data set on Staphylococcus aureus [3] and in the data set with Staphylococcus aureus [9] was “inactive” throughout. The MIC result in the data set on Staphylococcus aureus [3] and in the data set on Staphylococcus aureus [9] was “inactive” throughout. Further, the Activity with BT-549, in the data set with KB, with SK-MEL, in the data set with SK-OV-3, with LLC-PK1 and with Vero was more than 10 µg/mL each time. For the same molecule, the outcome with Escherichia coli, in the data set with Nakaseomyces glabratus, with Pichia kudriavzevii, with Aspergillus fumigatus and in the data set with Candida albicans was inactive. Also, the Ratio in the data set on Cryptococcus neoformans [8] amounted to 8. This molecule also showed an MFC100 in the data set on Cryptococcus neoformans [10] of 0.16 mg/L (≈ 0.226 µM). This molecule also registered an MIC with Cryptococcus neoformans [10] of 0.16 mg/L (≈ 0.226 µM).

Take `COc1ccc(-c2nc(C[C@H](NC(=O)[C@@H](N)CCCNC(=N)N)C(=O)N[C@@H](CCCNC(=N)N)C(=O)NCc3ccccc3)c[nH]2)cc1`: the selectivity ratio in data set [1], in data set [2], in [4], in [5], in [7] and in [11] was more than 23.3 throughout. Also, the Activity in the data set with BT-549, in the data set with KB, with SK-MEL, in the data set with SK-OV-3, with LLC-PK1 and with Vero was more than 10 µg/mL each time. For the same molecule, the result in the data set with Escherichia coli, in the data set on Nakaseomyces glabratus, in the data set with Pichia kudriavzevii, with Aspergillus fumigatus and in the data set with Candida albicans was inactive. For the same molecule, the Ratio in the data set on Cryptococcus neoformans [8] turned out to be 2. In the data set with Cryptococcus neoformans [10], this molecule displayed an MFC100 of 0.63 mg/L (≈ 0.951 µM). The molecule also yielded an IC50 in the data set on Cryptococcus neoformans [10] of 0.43 mg/L (≈ 0.649 µM). For the same molecule, the lowest concentration to inhibit growth in the data set with Cryptococcus neoformans [10] (MIC) was 0.63 mg/L (≈ 0.951 µM).

For the molecule `COC(=O)[C@H](CCCNC(=N)N)NC(=O)[C@H](Cc1c[nH]c(-c2ccc(C)cc2)n1)NC(=O)[C@@H](N)CCCNC(=N)N`, the outcome in the data set on Cryptococcus neoformans [12], with Escherichia coli, with Nakaseomyces glabratus, in the data set on Pichia kudriavzevii, with Aspergillus fumigatus and in the data set on Candida albicans was inactive. For the same molecule, the Activity in the data set with BT-549, in the data set on KB, in the data set with SK-MEL, in the data set with SK-OV-3, in the data set on LLC-PK1 and in the data set with Vero was more than 10 µg/mL each time. The molecule also returned an IC50 in the data set on Cryptococcus neoformans [10] of 19.7 mg/L (≈ 34.5 µM).

For the molecule `COC(=O)[C@H](CCCNC(=N)N)NC(=O)[C@H](Cc1c[nH]c(-c2ccccc2)n1)NC(=O)[C@H](CCCNC(=N)N)NC(=O)OC(C)(C)C`, the outcome with Cryptococcus neoformans [12], in the data set on Escherichia coli, in the data set on Nakaseomyces glabratus, in the data set on Pichia kudriavzevii, with Aspergillus fumigatus and in the data set on Candida albicans was inactive. Moreover, the Activity in the data set with BT-549, in the data set on KB, with SK-MEL, in the data set on SK-OV-3, in the data set with LLC-PK1 and with Vero was more than 10 µg/mL throughout. In addition, the Retention_time in [6] was found to be 11.89 min. The molecule also returned an IC50 in the data set with Cryptococcus neoformans [10] of 10.4 mg/L (≈ 15.8 µM).

With `COC(=O)[C@H](CCCNC(=N)N)NC(=O)[C@H](Cc1c[nH]c(-c2ccc(C)cc2)n1)NC(=O)[C@H](CCCNC(=N)N)NC(=O)OC(C)(C)C`, the result with Cryptococcus neoformans [12], with Escherichia coli, in the data set on Nakaseomyces glabratus, with Pichia kudriavzevii, with Aspergillus fumigatus and in the data set with Candida albicans was inactive. Besides, the selectivity ratio in data set [1], in data set [2], in data set [4], in data set [5], in [7] and in data set [11] was more than 1 each time. Besides, the Activity with BT-549, in the data set on KB, in the data set with SK-MEL, in the data set on SK-OV-3, in the data set with LLC-PK1 and in the data set with Vero was more than 10 µg/mL each time. The molecule also registered a Retention_time in data set [6] of 14.76 min. In the data set with Cryptococcus neoformans [10], this molecule registered an IC50 of 9.71 mg/L (≈ 14.5 µM).
